ABCB1 inh: blocks JC-1 efflux by human ABCB1 transporter; P08183; inhibition, % at 6.6 µM; CCRF-Adr cells, flow cytometry; 0.067% of 190,000 active; in the data active = inhibition above about 40%;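 note: 0% = vehicle and 100% = reference inhibitor; higher value means more JC-1 retained so stronger ABCB1 efflux block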
HSV replic up: HSV replication enhancement; HSV replication augmentation in cells, fold increase; maximum fold increase; 0.005% of 220,000 active; AID 1956; in the data active = maximum fold increase above about 1.5; tested in PC3 cells
Rad51 HR inh: blocks human Rad51 in homologous recombination; inhibition, % at 10 µM; 0.085% of 200,000 active; hRad51 DNA strand exchange, fluorescence dequenching;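 active = inhibition above 40% at the single screening dose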;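 note: 0% = DMSO control wells and 100% = blanks with heterologous ssDNA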
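Test system: preformed human Rad51 ssDNA filaments. Compound dosing: single dose, 10 µM final compound. Incubation: filaments 15 min 37 °C, then compound 30 min. Technique: FRET fluorescence dequenching, excitation 485 nm, emission 520 nm. Read-out basis: percent inhibition from fluorescence, normalised to plate control and blank means. Benchmarks: plate controls and plate blanks.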
ABCB6 inh 2: inhibitors of human ABC transporter ABCB6; 0.19% of 360,000 active; fluorescence ratio to DMSO, % at 10 µM; AID 602162; K562-ABCB6 porphyrin accumulation, flow cytometry, 1 h; hits give low values;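 active = fluorescence ratio to DMSO below 75%, the collection mean minus 3 SD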;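 note: signal is porphyrin accumulated inside mitochondria; 100% equals median channel fluorescence of DMSO control wells; lower ratio means ABCB6 inhibition with less porphyrin fluorescence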
p97 ATPase inh: blocks human p97 ATPase activity | recombinant p97 ATPase, Kinase-Glo ATP luminescence, 3 h | P55072 | inhibition, % at 8 µM | 0.42% of 220,000 active; in the data active = inhibition above about 15%;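 note: 0% = DMSO vehicle and 100% = wells lacking enzyme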
ABCG2 inh: inhibitors of human ABCG2 transporter, ABCB1 counter-screen. IgMXP3 cells, JC-1 efflux, flow cytometry. inhibition, % at 6.6 µM. 0.1% of 190,000 active. AID 1325;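 active = inhibition above 80%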;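 note: 0% = DMSO and 100% = nicardipine control wells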
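Read-out basis: Efflux inhibition in percent versus controls | Test system: ABCG2 IgMXP3 and barcoded ABCB1 CCRF-Adr cell mix | Quantity: 3 million cells/mL in well | Schedule: 10 min at 25 °C | Control set: Nicardipine as high control, DMSO as low control | Reagent: JC-1 as fluorescent efflux pump substrate | Signal: Flow cytometry of retained JC-1 fluorescence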
p97 confirm: human p97 ATPase inhibition, confirmation | shares compounds with p97 ATPase inh | recombinant p97 ATPase, Kinase-Glo ATP luminescence | inhibition, % at 8 µM | 44% of 760 active;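 active = percent inhibition of p97 ATPase above a set limit, the primary screen's mean plus 3 SD, cut at about 15% in these data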;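 note: 0% = DMSO wells and 100% = wells lacking p97 protein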
An asterisk follows results filed as active; i = inactive; ? = inconclusive; / = no result shown. In the library only some 0.55% were active in any assay of this set; here they are far more common.

SMILES	ABCB1 inh	HSV replic up	Rad51 HR inh	ABCB6 inh 2	p97 ATPase inh	ABCG2 inh	p97 confirm
CSc1ccc(OC2(C)CCN(Cc3ccc4c(c3)OCCO4)C2)cc1 (centres undefined)	/	/	/	90.0	/	/	/
CCOC(=O)CNC(=O)N1C[C@H]2CON(C)[C@H]2C[C@H]1c1ccccc1Br	/	/	/	103.0	/	/	/
CCOC(=O)c1cc([N+](=O)[O-])c([N+](=O)[O-])cc1NC(C)=O	4.5	i	-40.2	104.0	15.8*	11.9	35.3*
Cc1ccc(-n2nc(C)c3c2OC(N)=C(C#N)C3c2ccc(F)cc2)cc1 (centres undefined)	0.6	i	-7.8	102.0	19.7*	3.9	2.1
CN(Cc1ccccc1)C1=CC(=[N+]2CCCC2)CC(C)(C)C1	/	i	33.7	98.0	3.0	/	/
CCOc1ccc(NC(=S)Nc2ccc3nsnc3c2)cc1	-0.2	i	-54.2	125.0	33.0*	0.0	29.5*
Nn1cnnc1N/N=C\c1ccc(-c2ccccc2[N+](=O)[O-])o1	0.1	i	/	91.0	27.3*	15.4	6.6
O=C(Cn1nnc(-c2ccccc2)c1COc1ccc2ccccc2c1)NCC1CC1	/	/	/	100.0	/	/	/
O=c1c2c3nc4ccccc4nc3n(Cc3ccccc3)c2ncn1Cc1ccco1	1.8	i	1.1	105.0	16.4*	4.5	34.0*
COc1ccc(NC(=O)COC(=O)c2ccc(S(=O)(=O)N3CCCCCC3)cc2)c(OC)c1	/	/	/	102.0	/	/	/
Fc1ccccc1-c1nc(NCc2ccco2)c2ccccc2n1	0.1	i	-0.3	95.0	21.5*	3.2	28.0*
C=CCNC(=S)Nc1ccc2nsnc2c1	-0.2	i	-25.4	104.0	28.6*	0.0	1.0
Cc1cc(/C=C2\NC(=S)N(C)C2=O)ccc1N1CCCC1	21.4	?	/	208.0	-0.1	25.4	/
CC(C)(C)OC(=O)NCCCC[C@H](NC(=O)c1nc[nH]c1C(=O)N[C@@H](CCCCNC(=O)OC(C)(C)C)C(=O)OC(C)(C)C)C(=O)OC(C)(C)C	/	i	10.6	89.0	/	/	/
Oc1ccc(/C=N/NC(=S)Nc2cccnc2)c(O)c1	-0.9	i	0.0	98.0	19.4*	-3.0	25.6*
Cc1[nH]c2ccccc2c1/C=N/NC(=O)c1cc(C(C)C)[nH]n1	/	i	5.4	89.0	17.3*	/	17.4*
O=C(CSc1ncnc2scc(-c3ccccc3)c12)Nc1ccc(C(=O)O)cc1	/	i	24.6	96.0	19.7*	/	16.8*
Cc1cc(SCC(=O)Nc2ccc(O)cc2)n2nc(C)c(-c3ccccc3)c2n1	/	i	18.2	97.0	24.1*	/	7.5
COc1ccc(CN(C)C(=O)c2ccc(NC(=O)CC3SC(N4CCCCC4)=NC3=O)cc2)c(OC)c1 (centres undefined)	/	/	/	92.0	/	/	/
CCCCNC(=O)C1(C)CCN1Cc1ccc(C#N)cc1 (centres undefined)	/	/	/	102.0	/	/	/
O=C1/C(=C/C=C/c2ccco2)SC(=S)N1c1ccc(O)cc1	/	?	/	108.0	58.1*	/	31.1*
COc1cccc(-c2cc(CNC(=O)[C@H]3O[C@@H](n4ccc(N)nc4=O)[C@H](O)[C@@H]3O)no2)c1	/	/	/	105.0	/	/	/
CC(=O)Oc1cc2cccc(OC(C)=O)c(=O)c2c(OC(C)=O)c1OC(C)=O	0.2	/	-20.6	106.0	28.6*	1.1	4.2
CN(C)N1C(=O)c2c(Cl)c(Cl)c(Cl)c(Cl)c2C1=O	/	/	/	96.0	/	/	/
Oc1cccc(/C=N/NC(=S)Nc2cccnc2)c1O	-1.2	i	-0.6	91.0	17.8*	-10.8	34.6*
SMILES	ABCB1 inh	HSV replic up	Rad51 HR inh	ABCB6 inh 2	p97 ATPase inh	ABCG2 inh	p97 confirm
CC1(C(=O)NS(=O)(=O)c2ccc(Cl)cc2)CCN1C(=O)Cc1ccc(-c2ccccc2)cc1 (centres undefined)	/	/	/	93.0	/	/	/
O=C(Nc1ccccc1)C1CC2CCCC(C1)C2=O (centres undefined)	-0.1	i	-5.8	102.0	16.8*	-0.4	5.7
O=C(CCCN1C(=O)/C(=C/c2ccco2)SC1=S)Nc1cccc(C(=O)O)c1	/	i	-3.8	97.0	32.6*	/	6.6
Cc1onc(-c2ccccc2)c1-c1nnc(CN2CCN(S(=O)(=O)c3ccccc3F)CC2)o1	/	/	/	101.0	/	/	/
CCCc1cc(=O)[nH]c(SCC(=O)Nc2ccc3c(c2)CCC3)n1	0.4	i	-4.5	100.0	15.1*	0.5	4.3
CCCS(=O)(=O)NC(=O)C1(C)CCN(C(=O)c2ccc(F)c(C)c2)C1 (centres undefined)	/	/	/	90.0	/	/	/
CCOC(=O)C1CN(S(=O)(=O)c2ccccc2)C1	0.4	i	2.5	96.0	3.0	0.6	/
COc1ccc(NC(=S)Nc2ccc3nsnc3c2)cc1	-0.6	i	-2.0	105.0	37.6*	-7.4	18.5*
CCC(=O)NNc1nc2c(C)cc(C)cc2s1	0.3	i	-3.0	96.0	15.2*	0.6	6.2
Cc1ccc(NC(=O)C(C)Sc2nnc3n2CCCCC3)cc1S(=O)(=O)N1CCOCC1 (centres undefined)	/	/	/	95.0	/	/	/
CC(OC(=O)Cc1ccccc1F)C(=O)Nc1ccc(Cl)cn1 (centres undefined)	/	/	/	101.0	/	/	/
CC(C)CC(c1nc2ccccc2[nH]1)n1c(-c2ccccc2Br)nc2ccccc21 (centres undefined)	/	/	/	98.0	/	/	/
Cc1ccccc1NC(=O)C(Cl)=C(Cl)Cl	-0.3	i	1.9	99.0	27.2*	-0.3	36.1*
CC[C@@H](C)[C@H](N)C(=O)NC[C@H]1O[C@@H](n2cnc3c(N)ncnc32)[C@H](O)[C@@H]1O	/	/	/	98.0	/	/	/
CC(NC(=O)c1ccc(F)cc1F)C1CC2CCC1C2 (centres undefined)	/	/	/	168.0	/	/	/
Cc1ccc(NC(=O)CN2C(=O)N/C(=C/c3cccn3-c3ccc(C(=O)O)cc3)C2=O)cc1	-1.0	i	/	101.0	17.1*	-7.0	31.6*
CC(C)C(C(=O)O)N1C(=O)/C(=C/C=C/c2ccco2)SC1=S (centres undefined)	-2.0	?	-42.7	103.0	19.0*	-11.7	7.2
Cc1ccc(NC(=O)CN2C(=O)N/C(=C/c3cc(C)n(-c4ccc(C(=O)O)cc4)c3C)C2=O)cc1	-0.9	i	15.4	97.0	6.8	-2.4	/
Cc1[nH]c2ccccc2c1/C=N/NC(=O)c1cccs1	-0.1	i	-3.6	104.0	16.4*	0.9	22.3*
C/C=C/c1cccc(-c2nc(C(=O)N3CCCCC3)cc3c2[C@H](CCO)N(C(=O)NC(C)C)C3)c1	/	/	/	99.0	/	/	/

Screening results from PubChem.
